Laboratory results reported in PMC5114172 (Journal of applied toxicology : JAT, 2016).

What was measured:
[1] = test system: highly purified human NKs; assay: IL-1β secretion assay; assay type: cell-based; settings: for Interleukin 1 beta secreted: NK
Outline: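 NK cells, MD-PBMCs, PBMCs or granulocytes (1.5 million/mL) or PBMC+granulocytes (0.75 million/mL each), per donor, exposed 24 h, 48 h or 6 days to 0.05–5 μM test compound diluted from DMSO stock, with DMSO controls. Supernatants kept at −70 °C. IL-1β by sandwich ELISA: HRP detection antibody, acid-stopped substrate, A450 against standards. Detection limit 3 pg/mL; triplicates; ANOVA then t test versus control, p<0.05.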

[2] = test system: PBMCs; assay: Cell viability, trypan blue exclusion; assay type: cell-based, human; settings: for Percent Viable Cells / decrease in viability: PBMCs
[3] = test system: NK cells; assay: Cell viability, trypan blue exclusion; assay type: cell-based, human

## CCC[CH2][Sn][CH2]CCC [DBT, Dibutyltin]
[1]; NK cells, 24 h, across donors
  average of the maximum fold increase in IL-β secretion: 3.5 fold
[1]; NK cells, donor KB169, 0.05 μM (50 nM) DBT
  fold increase in IL-1β secretion: 7.9 fold
[1]; NK cells, donor KB169, 0.1 μM (100 nM) DBT
  fold increase in IL-1β secretion: 6.0 fold
[1]; donor KB130, 24 h, 0.05 μM DBT
  Interleukin 1 beta secreted: 386 ± 41 pg/mL
[1]; donor KB130, 24 h, 0.1 μM DBT
  Interleukin 1 beta secreted: 116 ± 27 pg/mL
[1]; donor KB130, 24 h, 0.25 μM DBT
  Interleukin 1 beta secreted: 17 ± 20 pg/mL
[1]; donor KB130, 48 h, 0.05 μM DBT
  Interleukin 1 beta secreted: 1372 ± 481 pg/mL
[1]; donor KB130, 48 h, 0.1 μM DBT
  Interleukin 1 beta secreted: 298 ± 65 pg/mL
[1]; donor KB130, 48 h, 0.25 μM DBT
  Interleukin 1 beta secreted: 139 ± 46 pg/mL
[1]; donor KB130, 6 day, 0.05 μM DBT
  Interleukin 1 beta secreted: 782 ± 35 pg/mL
[1]; donor KB130, 6 day, 0.1 μM DBT
  Interleukin 1 beta secreted: 550 ± 21 pg/mL
[1]; donor KB130, 6 day, 0.25 μM DBT
  Interleukin 1 beta secreted: 142 ± 27 pg/mL
[1]; donor KB130, 6 day, 0.5 μM DBT
  Interleukin 1 beta secreted: 46 ± 53 pg/mL
[1]; donor KB155, 24 h, 0.05 μM DBT
  Interleukin 1 beta secreted: 2965 ± 1004 pg/mL
[1]; donor KB155, 24 h, 0.1 μM DBT
  Interleukin 1 beta secreted: 2771 ± 70 pg/mL
[1]; donor KB155, 24 h, 0.25 μM DBT
  Interleukin 1 beta secreted: 779 ± 25 pg/mL
[1]; donor KB155, 24 h, 0.5 μM DBT
  Interleukin 1 beta secreted: 28 ± 23 pg/mL
[1]; donor KB155, 48 h, 0.05 μM DBT
  Interleukin 1 beta secreted: 5235 ± 531 pg/mL
[1]; donor KB155, 48 h, 0.1 μM DBT
  Interleukin 1 beta secreted: 4588 ± 130 pg/mL
[1]; donor KB155, 48 h, 0.25 μM DBT
  Interleukin 1 beta secreted: 1598 ± 450 pg/mL
[1]; donor KB155, 48 h, 0.5 μM DBT
  Interleukin 1 beta secreted: 130 ± 39 pg/mL
[1]; donor KB155, 6 day, 0.05 μM DBT
  Interleukin 1 beta secreted: 1625 ± 164 pg/mL
[1]; donor KB155, 6 day, 0.1 μM DBT
  Interleukin 1 beta secreted: 1572 ± 245 pg/mL
[1]; donor KB155, 6 day, 0.25 μM DBT
  Interleukin 1 beta secreted: 960 ± 152 pg/mL
[1]; donor KB155, 6 day, 0.5 μM DBT
  Interleukin 1 beta secreted: 138 ± 43 pg/mL
[1]; donor KB169, 24 h, 0.05 μM DBT
  Interleukin 1 beta secreted: 1551 ± 25 pg/mL
[1]; donor KB169, 24 h, 0.1 μM DBT
  Interleukin 1 beta secreted: 1173 ± 69 pg/mL
[1]; donor KB169, 24 h, 0.25 μM DBT
  Interleukin 1 beta secreted: 796 ± 137 pg/mL
[1]; donor KB169, 24 h, 0.5 μM DBT
  Interleukin 1 beta secreted: 114 ± 21 pg/mL
[1]; donor KB169, 48 h, 0.05 μM DBT
  Interleukin 1 beta secreted: 341 ± 10 pg/mL
[1]; donor KB169, 48 h, 0.1 μM DBT
  Interleukin 1 beta secreted: 367 ± 53 pg/mL
[1]; donor KB169, 48 h, 0.25 μM DBT
  Interleukin 1 beta secreted: 262 ± 14 pg/mL
[1]; donor KB169, 6 day, 0.05 μM DBT
  Interleukin 1 beta secreted: 453 ± 91 pg/mL
[1]; donor KB169, 6 day, 0.1 μM DBT
  Interleukin 1 beta secreted: 602 ± 257 pg/mL
[1]; donor KB169, 6 day, 0.25 μM DBT
  Interleukin 1 beta secreted: 511 ± 227 pg/mL
[1]; donor KB169, 6 day, 0.5 μM DBT
  Interleukin 1 beta secreted: 157 ± 61 pg/mL
[2]; PBMC, 24 h, 5 μM DBT
  average decrease in viability: 31%
[2]; 24 h, 0.05 μM DBT
  Percent Viable Cells: 96±4%
[2]; 24 h, 0.1 μM DBT
  Percent Viable Cells: 97±3%
[2]; 24 h, 0.25 μM DBT
  Percent Viable Cells: 96±3%
[2]; 24 h, 0.5 μM DBT
  Percent Viable Cells: 95±3%
[2]; 24 h, 1 μM DBT
  Percent Viable Cells: 86±7%
[2]; 24 h, 2.5 μM DBT
  Percent Viable Cells: 69±10 %
[2]; 24 h, 5 μM DBT
  Percent Viable Cells: 65±8 %
[2]; 24 h, 2.5 and 5 μM DBT
  decrease in viability: 25%
[2]; 48 h, 0.05 μM DBT
  Percent Viable Cells: 93±3%
[2]; 48 h, 0.1 μM DBT
  Percent Viable Cells: 94±4%
[2]; 48 h, 0.25 μM DBT
  Percent Viable Cells: 94±4%
[2]; 48 h, 0.5 μM DBT
  Percent Viable Cells: 91±8%
[2]; 48 h, 1 μM DBT
  Percent Viable Cells: 74±16%
[2]; 48 h, 2.5 μM DBT
  Percent Viable Cells: 56±13 %
  decrease in viability: 38%
[2]; 48 h, 5 μM DBT
  Percent Viable Cells: 56±8 %
  decrease in viability: 35%
[2]; 6 day, 0.05 μM DBT
  Percent Viable Cells: 68±45%
[2]; 6 day, 0.1 μM DBT
  Percent Viable Cells: 87±11%
[2]; 6 day, 0.25 μM DBT
  Percent Viable Cells: 69±33%
[2]; 6 day, 0.5 μM DBT
  Percent Viable Cells: 68±13%
[2]; 6 day, 1 μM DBT
  Percent Viable Cells: 43±12%
[2]; 6 day, 2.5 μM DBT
  Percent Viable Cells: 36±25%
[2]; 6 day, 5 μM DBT
  Percent Viable Cells: 42±15%
[3]; 24 h, 0.05 μM DBT
  Percent Viable Cells: 97±3%
[3]; 24 h, 0.1 μM DBT
  Percent Viable Cells: 98±2%
[3]; 24 h, 0.25 μM DBT
  Percent Viable Cells: 98±1%
[3]; 24 h, 0.5 μM DBT
  Percent Viable Cells: 95±4%
[3]; 24 h, 1 μM DBT
  Percent Viable Cells: 92±5%
[3]; 24 h, 2.5 μM DBT
  Percent Viable Cells: 88±1%
[3]; 24 h, 5 μM DBT
  Percent Viable Cells: 80±7%
  average decrease in viability: 13%
[3]; 24 h, 0.05–1 μM DBT
  effect on viability compared to the control: no effect
[3]; 24 h, 2.5 and 5 μM DBT
  decrease in NK cell viability: about 10%
[3]; 48 h, 0.05 μM DBT
  Percent Viable Cells: 97±0%
[3]; 48 h, 0.1 μM DBT
  Percent Viable Cells: 96±1%
[3]; 48 h, 0.25 μM DBT
  Percent Viable Cells: 93±0 %
[3]; 48 h, 0.5 μM DBT
  Percent Viable Cells: 90±1 %
[3]; 48 h, 1 μM DBT
  Percent Viable Cells: 79±12%
[3]; 48 h, 2.5 μM DBT
  Percent Viable Cells: 61±6 %
[3]; 48 h, 5 μM DBT
  Percent Viable Cells: 64±8 %
